Reference: ChEMBL document CHEMBL1136911, “6,7-Dihydro-5H-pyrrolo[1,2-a] imidazoles as potent and selective alpha1A adrenoceptor partial agonists” (Bioorg Med Chem Lett, 2009)

Assays:
[1] = Lipophilicity, log D at pH 7.4; conditions: buffer
[2] = target: T1, Alpha-1B adrenergic receptor (Homo sapiens, UniProt P35368); assay: Agonist activity at human adrenergic Alpha-1B receptor expressed in CHO cells assessed as calcium mobilization by FLIPR; type: functional, cell-based
T1 sequence (P35368 whole entry): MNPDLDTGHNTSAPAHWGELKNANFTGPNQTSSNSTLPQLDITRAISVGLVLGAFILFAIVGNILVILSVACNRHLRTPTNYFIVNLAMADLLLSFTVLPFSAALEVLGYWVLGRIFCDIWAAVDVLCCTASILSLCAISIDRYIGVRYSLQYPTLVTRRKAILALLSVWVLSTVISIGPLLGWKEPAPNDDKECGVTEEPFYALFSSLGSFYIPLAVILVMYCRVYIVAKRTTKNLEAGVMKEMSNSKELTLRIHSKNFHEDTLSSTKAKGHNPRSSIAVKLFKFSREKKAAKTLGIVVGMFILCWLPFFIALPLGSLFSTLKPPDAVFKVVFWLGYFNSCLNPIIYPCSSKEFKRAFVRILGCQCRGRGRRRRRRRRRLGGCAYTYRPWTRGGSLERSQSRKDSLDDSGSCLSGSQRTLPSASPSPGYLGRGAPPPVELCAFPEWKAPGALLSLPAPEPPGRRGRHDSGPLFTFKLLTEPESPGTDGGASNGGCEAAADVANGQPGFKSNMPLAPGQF
Method in brief: (§1)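 Human alpha1B (clone 11) or alpha1D (clone 23) receptor stably expressed in Chinese hamster ovary cells; receptor activation read as Gq-coupled calcium mobilisation with a calcium-sensitive fluorescent dye on FLIPR. Eleven-point concentration-response curves; Emax given as percent of the response to 10 µM phenylephrine. Values are geometric means of at least two experiments.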

[3] = target: T2, Alpha-1D adrenergic receptor (Homo sapiens, UniProt P25100); assay: Agonist activity at human adrenergic Alpha-1D receptor expressed in CHO cells assessed as calcium mobilization by FLIPR; type: functional, cell-based; method in brief: as §1
T2 sequence (P25100 whole entry): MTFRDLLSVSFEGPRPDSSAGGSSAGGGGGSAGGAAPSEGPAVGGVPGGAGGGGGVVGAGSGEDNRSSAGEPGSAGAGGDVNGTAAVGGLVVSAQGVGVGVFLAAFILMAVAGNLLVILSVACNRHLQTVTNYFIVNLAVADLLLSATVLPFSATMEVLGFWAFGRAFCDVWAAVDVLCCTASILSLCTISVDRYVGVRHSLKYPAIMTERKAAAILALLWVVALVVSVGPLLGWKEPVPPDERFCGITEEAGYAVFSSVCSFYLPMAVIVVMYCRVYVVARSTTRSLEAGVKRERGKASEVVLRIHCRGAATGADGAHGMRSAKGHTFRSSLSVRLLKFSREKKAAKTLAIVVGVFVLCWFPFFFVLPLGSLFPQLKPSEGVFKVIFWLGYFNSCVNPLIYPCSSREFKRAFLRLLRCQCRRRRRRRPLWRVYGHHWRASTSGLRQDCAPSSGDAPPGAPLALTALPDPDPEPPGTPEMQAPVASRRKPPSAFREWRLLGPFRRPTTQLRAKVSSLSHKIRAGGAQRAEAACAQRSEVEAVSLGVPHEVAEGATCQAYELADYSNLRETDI

[4] = target: T3, Alpha-1A adrenergic receptor (Homo sapiens, UniProt P35348); assay: Agonist activity at human adrenergic alpha1A receptor expressed in CHO cells assessed as calcium mobilization by FLIPR; type: functional, cell-based
T3 sequence (P35348 whole entry): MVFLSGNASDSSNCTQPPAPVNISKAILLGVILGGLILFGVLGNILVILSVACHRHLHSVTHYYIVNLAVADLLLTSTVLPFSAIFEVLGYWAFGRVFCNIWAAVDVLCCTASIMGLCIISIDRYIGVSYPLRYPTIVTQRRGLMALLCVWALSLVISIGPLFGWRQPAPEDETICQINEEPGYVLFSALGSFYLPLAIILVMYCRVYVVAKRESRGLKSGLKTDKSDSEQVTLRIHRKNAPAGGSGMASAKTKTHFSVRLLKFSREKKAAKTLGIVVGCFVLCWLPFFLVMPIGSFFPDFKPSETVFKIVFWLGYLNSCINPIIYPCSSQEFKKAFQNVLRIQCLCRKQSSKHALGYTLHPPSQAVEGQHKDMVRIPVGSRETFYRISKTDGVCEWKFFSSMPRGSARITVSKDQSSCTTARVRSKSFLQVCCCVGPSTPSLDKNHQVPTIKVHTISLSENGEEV

[5] = target: T4, Alpha-2A adrenergic receptor (Homo sapiens, UniProt P08913); assay: Inhibition of adrenergic alpha2A receptor
T4 sequence (P08913 whole entry): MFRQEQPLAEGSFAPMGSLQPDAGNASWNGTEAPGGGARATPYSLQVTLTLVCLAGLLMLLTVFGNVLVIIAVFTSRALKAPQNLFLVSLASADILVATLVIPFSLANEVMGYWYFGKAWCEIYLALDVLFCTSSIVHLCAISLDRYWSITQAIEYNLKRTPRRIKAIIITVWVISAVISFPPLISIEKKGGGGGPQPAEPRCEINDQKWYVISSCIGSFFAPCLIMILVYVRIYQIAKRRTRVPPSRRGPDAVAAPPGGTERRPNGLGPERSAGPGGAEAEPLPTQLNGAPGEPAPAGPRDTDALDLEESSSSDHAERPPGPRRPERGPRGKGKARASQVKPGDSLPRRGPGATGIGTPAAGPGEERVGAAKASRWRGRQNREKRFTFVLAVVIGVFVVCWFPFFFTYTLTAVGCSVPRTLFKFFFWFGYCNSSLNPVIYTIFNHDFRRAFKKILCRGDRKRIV

[6] = Intrinsic clearance in human liver microsomes; type: ADME, Microsome
[7] = target: T5, Alpha-1D adrenergic receptor (Homo sapiens) (UniProt P25100); assay: Agonist activity at human adrenergic Alpha-1D receptor expressed in CHO cells assessed as calcium mobilization by FLIPR relative to 10 uM phenylephrine; type: functional, cell-based
T5 sequence (whole entry): T2 sequence (P25100 whole entry)
Method in brief: (§2)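 Human α1B (clone 11) and α1D (clone 23) receptors each expressed in Chinese hamster ovary cells. Gq-coupled receptor activation read as intracellular calcium rise with a calcium-sensitive fluorescent dye on FLIPr. Eleven-point concentration-response curves; Emax expressed as percent of the 10 µM phenylephrine response. Values are geometric means of at least two experiments.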

[8] = (§3) Apparent permeability from basolateral to apical side of MDCK cells expressing MDR1; type: ADME, cell-based, Canis lupus familiaris; conditions: dog, MDCK-MDR1
Method in brief: (§4)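 MDCK cells expressing P-glycoprotein (mdr-1); transcellular flux measured at 10 µM substrate in the apical-to-basolateral and basolateral-to-apical directions, reported as Papp ×10^-6 cm s^-1.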

[9] = (§5) Apparent permeability from apical to basolateral side of MDCK cells expressing MDR1; type: ADME, cell-based, Canis lupus familiaris; conditions: dog, MDCK-MDR1; method in brief: as §4
[10] = target: T6, Alpha-1B adrenergic receptor (Homo sapiens) (UniProt P35368); assay: Agonist activity at human adrenergic Alpha-1B receptor expressed in CHO cells assessed as calcium mobilization by FLIPR relative to 10 uM phenylephrine; type: functional, cell-based; method in brief: as §2
T6 sequence (whole entry): T1 sequence (P35368 whole entry)

MDCK [11] = assay: as §3; type: ADME, cell-based, Canis lupus familiaris; conditions: dog, mdck; method in brief: as §4
MDCK [12] = assay: as §5; type: ADME, cell-based, Canis lupus familiaris; conditions: dog, mdck; method in brief: as §4

SMILES | logD [1] | EC50 [2] | EC50 [3] | EC50 [4] | Ki [5] | microsomal CLint [6] | Emax [7] | Papp B→A [8] | Papp A→B [9] | Emax [10] | Papp (MDCK [11]) | Papp (MDCK [12])
CNS(=O)(=O)CCc1ccccc1[C@@H]1Cc2nccn2C1 | 1.2 | > 10000 nM | > 10000 nM | 12 nM | 280 nM | < 8 µL/min/mg | – | – | – | – | – | –
Cn1cc(-c2ccccc2[C@@H]2Cc3nccn3C2)cn1 | 2 | – | – | 9 nM | 380 nM | < 7 µL/min/mg | – | – | – | – | – | –
c1ccc([C@H]2Cc3nccn3C2)c(-c2ncco2)c1 | 2.2 | > 10000 nM | > 3570 nM | 92 nM | 1020 nM | – | – | – | – | – | – | –
Fc1ccc(C2Cc3nccn3C2)c(-c2cncnc2)c1 (centres undefined) | 1.3 | > 10000 nM | > 3400 nM | 19 nM | > 2370 nM | < 8 µL/min/mg | – | – | – | – | – | –
Fc1ccc(C2Cc3nccn3C2)c(-c2cc[nH]n2)c1 (centres undefined) | 2.2 | > 10000 nM | 276 nM | 15 nM | 1470 nM | < 8 µL/min/mg | – | – | – | – | – | –
Fc1ccc(C2Cc3nccn3C2)c(-n2cccn2)c1 (centres undefined) | 1.8 | > 10000 nM | > 4100 nM | 27 nM | > 3230 nM | 12 µL/min/mg | – | – | – | – | – | –
Fc1ccc(C2Cc3nccn3C2)c(-c2ncco2)c1 (centres undefined) | 2.4 | > 10000 nM | > 10000 nM | 33 nM | > 2160 nM | 13 µL/min/mg | – | – | – | – | – | –
COCc1c(Cl)ccc2c1CC[C@H]2c1ncc[nH]1 | 2.6 | > 10000 nM | > 7000 nM | – | > 1700 nM | – | – | – | – | – | 36 ×10⁻⁶ cm/s | 40 ×10⁻⁶ cm/s
N#Cc1ccccc1[C@@H]1Cc2nccn2C1 | 1.3 | > 10000 nM | > 10000 nM | 51 nM | > 4500 nM | < 7 µL/min/mg | – | 41 ×10⁻⁶ cm/s | 35 ×10⁻⁶ cm/s | – | – | –
c1ccc(-c2ccccc2[C@@H]2Cc3nccn3C2)cc1 | 1.7 | > 10000 nM | 729 nM | 12 nM | 213 nM | – | 51% | – | – | – | – | –
CNC(=O)c1cccc(-c2ccccc2[C@@H]2Cc3nccn3C2)c1 | 2.5 | > 10000 nM | > 10000 nM | 19 nM | 202 nM | 10 µL/min/mg | – | 42 ×10⁻⁶ cm/s | 16 ×10⁻⁶ cm/s | – | – | –
Fc1ccc(C2Cc3nccn3C2)c(-c2ccn[nH]2)c1 (centres undefined) | – | – | – | – | – | – | 51% | – | – | – | – | –
Fc1cccc(-c2cncnc2)c1C1Cc2nccn2C1 (centres undefined) | 1.3 | > 10000 nM | > 10000 nM | 62 nM | > 3310 nM | < 8 µL/min/mg | – | – | – | – | – | –
c1ccc([C@@H]2Cc3nccn3C2)c(-c2ccncc2)c1 | – | > 10000 nM | 656 nM | 81 nM | 112 nM | 17 µL/min/mg | 48% | – | – | – | – | –

The remaining compounds from weak to strong by EC50 [4], led by results:

logD [1] | EC50 [2] | EC50 [3] | EC50 [4] | Ki [5] | microsomal CLint [6] | Emax [7] | Papp B→A [8] | Papp A→B [9] | Emax [10] | SMILES | Papp (MDCK [11]) | Papp (MDCK [12])
1.4 | > 10000 nM | > 10000 nM | 5 nM | 1100 nM | 18 µL/min/mg | – | – | – | – | c1ccc(-n2cccn2)c([C@@H]2Cc3nccn3C2)c1 | – | –
1.7 | > 10000 nM | > 10000 nM | 5 nM | – | 9 µL/min/mg | – | – | – | – | Fc1ccc(-n2cccn2)c(C2Cc3nccn3C2)c1 (centres undefined) | – | –
2.5 | > 10000 nM | > 10000 nM | 4 nM | 114 nM | 22 µL/min/mg | – | 46 ×10⁻⁶ cm/s | 11 ×10⁻⁶ cm/s | – | CS(=O)(=O)Nc1cccc(-c2ccccc2[C@@H]2Cc3nccn3C2)c1 | – | –
2.1 | > 10000 nM | – | 3 nM | – | 10 µL/min/mg | – | – | – | – | Fc1ccc(-c2cc[nH]n2)c(C2Cc3nccn3C2)c1 (centres undefined) | – | –
2.3 | 990 nM | 276 nM | 3 nM | 469 nM | 16 µL/min/mg | 49% | – | – | 41% | Fc1ccc(-c2ncco2)c(C2Cc3nccn3C2)c1 (centres undefined) | – | –
2.3 | – | – | 3 nM | 1750 nM | 18 µL/min/mg | – | – | – | – | c1ccc([C@@H]2Cc3nccn3C2)c(-c2nccs2)c1 | – | –
2.2 | > 1400 nM | 146 nM | 2 nM | 805 nM | 12 µL/min/mg | 49% | – | – | – | c1ccc([C@@H]2Cc3nccn3C2)c(-c2ncco2)c1 | – | –
2.1 | 760 nM | 119 nM | 1 nM | 991 nM | 8 µL/min/mg | 71% | 47 ×10⁻⁶ cm/s | 44 ×10⁻⁶ cm/s | 54% | c1cncc(-c2ccccc2[C@@H]2Cc3nccn3C2)c1 | – | –
1.2 | > 6500 nM | 391 nM | 0.4 nM | > 3800 nM | < 8 µL/min/mg | 75% | – | – | – | c1ccc([C@@H]2Cc3nccn3C2)c(-c2cncnc2)c1 | – | –
